Lipid droplet – inhibitors of hepatocyte lipid droplet formation, primary screen, imaging, high-throughput imaging, BODIPY stain; 0.4% of 240,000 active; inhibition, % at 6.5 µM; AML12 mouse hepatocytes, oleate lipid droplets;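 active = lipid droplet intensity inhibited by at least 50%, with more than 500 cells counted; inconclusive = wells with under 300 cells, treated as cytotoxic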
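Assay system: AML12 hepatocytes (mouse) / Also added: 100 µM oleic acid challenge / Times: overnight treatment with compound plus oleate / Detection: high-content imaging of BODIPY-stained droplets and DAPI nuclei / Evaluation: % inhibition of lipid droplet signal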
SR-BI HDL uptake – inhibitors of SR-BI mediated HDL lipid uptake, primary screen, ldlA[mSR-BI] cells, fluorescence, single point; ldlA[mSR-BI] CHO cells, DiI-HDL uptake fluorescence, 3 h; inhibition, % at 12.5 µM; Scavenger receptor class B member 1 (Mus musculus), Q61009; 0.96% of 320,000 active;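 active = mean replicate inhibition of at least 70% and a set share of replicates each scoring 70 or more; inconclusive = meets just one of the two criteria; inactive = fails both criteria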
Target sequence (Q61009 whole entry, looked up): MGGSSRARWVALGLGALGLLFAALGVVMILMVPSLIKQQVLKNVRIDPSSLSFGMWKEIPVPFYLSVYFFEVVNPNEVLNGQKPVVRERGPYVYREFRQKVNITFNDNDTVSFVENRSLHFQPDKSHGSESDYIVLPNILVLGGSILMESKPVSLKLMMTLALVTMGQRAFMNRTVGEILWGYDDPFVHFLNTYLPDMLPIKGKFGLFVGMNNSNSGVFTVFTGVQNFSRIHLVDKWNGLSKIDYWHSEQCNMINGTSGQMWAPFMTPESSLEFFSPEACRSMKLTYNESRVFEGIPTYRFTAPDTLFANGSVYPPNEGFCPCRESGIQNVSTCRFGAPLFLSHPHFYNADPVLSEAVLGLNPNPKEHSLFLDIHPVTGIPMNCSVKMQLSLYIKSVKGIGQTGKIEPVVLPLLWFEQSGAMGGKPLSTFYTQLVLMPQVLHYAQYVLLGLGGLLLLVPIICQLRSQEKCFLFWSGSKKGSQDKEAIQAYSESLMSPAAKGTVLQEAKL
Yeast superoxide – reduction of superoxide in aged yeast, primary screen, HTS. S. cerevisiae aged cells, superoxide DHE fluorescence; active compounds read low. superoxide response (% of plate mean), % at 10 µM. 0.18% of 330,000 active. AID 2690, 2010;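 active = superoxide response under a set limit, about three screen SD below normal, cut at about 65% in these data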;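 also: yeast aged for seven days with compound at 30 °C before DHE staining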
SMARCA2 act – SMARCA2 (BRM) function activators, primary screen, cell-based, luminescence, high throughput. activation, % at 9.1 µM. 1% of 370,000 active. MG213 cells, MMTV-luciferase reporter, dexamethasone, overnight; in the data active = activation above about 7.8%
AHR act – AHR activators, primary screen, cell-based, luminescence, luciferase reporter, human. AID 2796, 2010. activation, % at 5 µM. Aryl hydrocarbon receptor (Homo sapiens), P35869. 2.5% of 320,000 active. AHR-responsive luciferase reporter cells; in the data active = activation above about 47%
SR-BI DiI-HDL act – activators of SR-BI mediated DiI-HDL uptake, primary screen, ldlA[mSR-BI] CHO cells, DiI fluorescence; 3 h; 100 = double the neutral-control signal; activation, % at 12.5 µM; 0.096% of 320,000 active; AID 504775, 2011;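 active = mean replicate activation of at least 60% and every replicate at or above 60%; inconclusive = mean or all-replicate condition met, but not both; inactive = mean below 60% and not all replicates reaching 60%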
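Test system: SR-BI-overexpressing, LDLR-lacking CHO cells; Also added: labelled HDL, 10 µg/mL; Measured by: bottom-read cell fluorescence after medium removal, ex 550/em 595 nm; Timing: 3 h uptake period with compound, 37 °C; Buffer or medium: F12, 0.5% BSA, 25 mM HEPES; Doses: single compound concentration, delivered by pin transfer.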
A number is an active result; n = inactive; u = inconclusive; x = no result given. Hits are enriched below; roughly 4.3% of the tested compounds scored in any of these assays.

SMILES	Lipid droplet	SR-BI HDL uptake	Yeast superoxide	SMARCA2 act	AHR act	SR-BI DiI-HDL act
O=[N+]([O-])c1ccc(NN=Cc2ccccc2O)nc1	x	88.3	x	n	x	n
c1cncc(Nc2nc(-c3ccncc3)cs2)c1	x	n	n	n	n	n
COc1ccc(C(=O)N/N=C/c2sc3ccccc3c2O)cc1	n	120	n	x	n	n
O=C(COc1ccc(C(=O)c2ccccc2)cc1)NC1CCCCCC1	n	n	n	n	n	n
CCOc1ccc(/C=N/N2C(=O)C(CC(=O)Nc3ccc(F)cc3F)SC2=NC)cc1OC (configuration not stated)	x	n	n	n	n	n
COC(=O)[C@]12C[C@H](CC(=O)NCc3cccc4ccccc34)C(=O)N(Cc3ccccc3)C1=C[C@H](C(C)C)O[C@@H]2C1CC1	x	x	x	n	x	x
CCCCn1c(O)c(N=Nc2ccccn2)c2ccccc21	n	n	n	n	n	n
O=c1c2[nH]c3ccccc3c2nc2n1CCS2	n	n	n	n	57	n
O=C(NC1CC1)C1=C[C@@H](c2c[nH]c3ccccc23)C[C@@H](OCc2ccc(CO)cc2)O1	n	n	n	n	76.2	n
Nc1ccccc1N=Cc1ccc(-c2cccc(Cl)c2)o1	n	n	n	n	77.9	n
Cc1nnc(N/N=C/c2ccc(-c3ccc(Br)cc3)o2)n1N	n	n	n	n	49	n
C#CCSc1nnc(-c2sc(-c3ccccc3)nc2C)n1C	x	74.4	n	n	n	n
Cc1cc(/C=C2/NC(=O)N(c3ccccc3)C2=O)c(C)n1-c1cccnc1	n	n	n	n	109	n
COc1cc(C2=NOC(C(=O)N3CCCc4ccccc43)C2)cc(OC)c1OC (configuration not stated)	x	82	n	n	n	n
Cc1oc(-c2ccccc2)nc1C(=O)Nc1nccs1	x	n	n	n	74.0	n
O=C(NC1CCCCN(Cc2ccc(Cl)cc2)C1=O)c1ccc2ccccc2c1 (configuration not stated)	x	x	x	n	x	x
Cc1ccc(-c2nc(NCc3cccnc3)c3ccccc3n2)cc1	n	n	n	n	n	n
Cc1ccccc1C(=O)n1ccc2ccc(-c3ccc4ccn(Cc5ccc(C#N)cc5)c4c3)cc21	x	x	x	n	x	x
Cc1ccc(-n2nc3c(c2NC(=O)CC(C)C)CS(=O)(=O)C3)cc1	n	n	n	n	n	n
Cc1ccc(N=Nc2c(C)[nH]n(C(N)=S)c2=O)cc1	n	n	n	n	51	n
COc1cc(NC(=O)CSc2nnnn2Cc2ccc3c(c2)OCO3)cc(OC)c1	n	n	n	n	71	n
O=C(CSc1nnc(-c2ccccc2)n1-c1ccccc1)NN=C/C=C\c1ccccc1[N+](=O)[O-]	x	x	x	n	x	x
Cc1ccc(O)c(C(C)c2c[nH]c3ccccc23)c1 (configuration not stated)	x	x	x	n	x	x
Cc1snc(S(=O)(=O)/C(C#N)=N/Nc2cccc(C(F)(F)F)c2)c1C#N	n	n	n	x	98	n
CCc1ccccc1Nc1nc2ccccc2[nH]1	x	x	n	n	n	x
SMILES	Lipid droplet	SR-BI HDL uptake	Yeast superoxide	SMARCA2 act	AHR act	SR-BI DiI-HDL act
Cn1c(/C(C#N)=C(\O)c2ccc(Cl)s2)nc2ccccc21	n	n	n	n	64.9	n
CCn1c2ccccc2c2cc(NS(=O)(=O)c3ccccc3C)ccc21	x	n	n	n	73	n
c1cc(-c2nnc3n2N=C(c2ccc4c(c2)OCO4)CS3)ccn1	x	x	x	n	x	x
Cc1ccccc1NC(=O)c1ccc(Cl)c(NC(=O)c2ccncc2)c1	n	n	n	n	48.5	n
CCCCOC(=O)c1ccc(-c2ccc(/C=N/NC(=S)NCC)o2)cc1	n	88	n	n	n	n
COc1ccc(NC(=O)c2cc(-c3ccccc3)nc3c2cnn3C(C)C)cc1	x	82.5	n	n	n	n
COc1ccc(C2CC(c3c(O)cc(C)oc3=O)=NCCS2)c(OC)c1 (configuration not stated)	x	78.2	n	x	n	n
O=C(O)C(=O)/C(=C\c1ccsc1)c1ccc2ccccc2n1	n	n	n	n	77.2	n
COc1ccc(NC(=O)C(Sc2nnc3ccccn23)c2ccccc2)cc1Cl (configuration not stated)	n	n	n	n	n	82
COc1cc(/C=N/NC(=O)c2cccc3ccccc23)cc(OC)c1OC	n	n	n	n	n	n
COc1ccccc1CNC(=O)C1CCN(C(=O)N(C)C)CC1	n	n	n	n	n	n
O=C(NCc1ccccc1)[C@H]1CCCN1C(=O)[C@H]1CCCN1C(=O)c1ccc(F)cc1F	x	x	x	n	x	x
CN(C)c1nc(N)nc(/C(C#N)=C/C2CC3C=CC2C3)n1 (configuration not stated)	x	n	n	n	47.2	n
O=C(CCCOc1ccc(Cl)cc1Cl)N/N=C/c1cccc([N+](=O)[O-])c1	n	n	n	n	n	330.1
CN(/N=C/c1ccc(O)cc1O)c1nc(-c2ccccc2)cc(-c2ccccc2)n1	n	90.3	n	n	n	n
CCc1ccc2oc(-c3cc(N)ccc3Cl)nc2c1	n	n	n	n	49	n
CC(=O)N(CN1C(=O)c2ccccc2C1=O)c1cccc(C)c1	x	n	n	n	n	n
COc1ccc2nc3cc([N+](=O)[O-])ccc3c(NNc3ccc([N+](=O)[O-])cc3)c2c1	x	121.1	x	n	x	n
COc1ccccc1CNC(=O)c1ccc(Br)o1	n	n	x	n	n	n
Cc1ccc(NC(=S)NNC(=S)Nc2ccc(C)cc2)cc1	x	n	x	n	x	n
Cc1cc(/C=C2/NC(=O)NC2=O)c(C)n1-c1ccncc1	n	n	n	n	n	n
COc1cc(-c2nc3ccccc3s2)ccc1O	n	n	n	n	48	n
COc1ccc(OC)c(-n2nnnc2SCC(=O)Nc2ccccc2N2CCOCC2)c1	n	n	n	n	n	n
NNC(=O)c1cc2ccccc2cc1O	n	n	n	n	n	n
COc1ccc(Cc2nnc(NC(=O)c3cccc([N+](=O)[O-])c3C)s2)cc1	x	n	n	n	n	n
C=CCOC(=O)C(C#N)c1nc2ccccc2nc1N1CCN(c2ccccc2OC)CC1 (configuration not stated)	n	81.8	n	n	n	n
CCOc1cccc(/C=N\NC(=O)c2cnccn2)c1O	x	x	x	n	x	x

Screening data: PubChem BioAssay, several laboratories
